These results are taken from ChEMBL document CHEMBL4387720, “Lead generation of 1,2-dithiolanes as exon 19 and exon 21 mutant EGFR tyrosine kinase inhibitors” (Bioorg Med Chem Lett, 2019).

A value given as a limit tells only on which side of the number the result lay.

Series [1] concerns the target T1, Epidermal growth factor receptor (Homo sapiens, UniProt P00533, L858R).
Series [2] concerns the target T1, Epidermal growth factor receptor. The series can be described thus: Binding affinity to human partial length EGFR L858R mutant (R669 to V1011 residues) expressed in bacterial expression system under full equilibrating condition by scanKINETIC assay. The essentials:
(§1)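 Binding kinetics are read from Kd values measured under four dose-response arms. Arm A is full equilibration. Arm B is equilibrate, then 3-fold dilution, then equilibrate. Arm C is partial equilibration. Arm D is predilution followed by full equilibration. Comparing the arms assesses reversibility of binding.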

The target is the same in series [3]. Briefly: Binding affinity to human partial length EGFR L858R mutant (R669 to V1011 residues) expressed in bacterial expression system under partial equilibration condition by scanKINETIC assay. The method in brief:
as §1

Series [4] shares this target. The series can be described thus: Binding affinity to human partial length EGFR L858R mutant (R669 to V1011 residues) expressed in bacterial expression system under equilibrate/3-fold dilution/eqiulibrate condition by scanKINETIC assay. The method in brief: as §1
For series [5] the target is unchanged. The series can be described thus: Binding affinity to human partial length EGFR L858R mutant (R669 to V1011 residues) expressed in bacterial expression system under predilution/full equilibration condition by scanKINETIC assay. The essentials: as §1
Series [6] is filed under the species Homo sapiens. The series can be described thus: Selectivity ratio, ratio of IC50 for probe binding to HER2 (unknown origin) to IC50 for probe binding to EGFR L858R mutant (unknown origin). The essentials:
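Ratio of two IC50 values measured in the rabbit reticulocyte lysate competition binding assay: HER2 and EGFR L858R. Each IC50 comes from displacement of an active-site-dependent probe, read by luminescence, with a ten-point dose-response. Each IC50 is the average of triplicate experiments.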

In series [7] the target is Receptor tyrosine-protein kinase erbB-2 (Homo sapiens, UniProt P04626). The series can be described thus: Inhibition of probe binding to HER2 (unknown origin) using rabbit reticulate lysate system after 1 hr by luminescence assay. The essentials: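 Homogeneous competition binding in rabbit reticulocyte lysate with kinase expressed in the lysate. IC50 taken from a ten-point dose-response curve; value is the average of triplicate experiments.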

Series [8] concerns the target Epidermal growth factor receptor (Homo sapiens, UniProt P00533). Briefly: Inhibition of probe binding to wild type EGFR (unknown origin) using rabbit reticulate lysate system after 1 hr by luminescence assay.
The target in series [9] is Epidermal growth factor receptor (Homo sapiens, UniProt P00533, E746-A750DEL). Briefly: Binding affinity to human partial length EGFR E746-A750 deletion mutant expressed in bacterial expression system by KinomeScan assay. The essentials: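 Competition binding against an immobilized active-site-directed ligand. Bound kinase is quantified by qPCR of its DNA tag. Kd values come from duplicate 11-point dose-response curves.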

For series [10], the target named is T1, Epidermal growth factor receptor. The series can be described thus: Binding affinity to human partial length EGFR L858R mutant (R669 to V1011 residues) expressed in bacterial expression system by kinomescan assay. The method in brief: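 Competition binding against an immobilized active-site-directed ligand; bound kinase quantified by qPCR of its DNA tag. Kd taken from duplicate 11-point dose-response curves.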

The nature of series [11]: Half life in human S9 fraction. The class given is ADME, subcellular.
For series [12], the system named is CCRF-CEM. Briefly: Cytotoxicity against human CCRF-CEM cells assessed as reduction in measured protein incubated for 48 hrs by SRB assay. The format is functional. Conditions: read-out: LC50 (the source's name). The essentials:
(§2)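 Tested in the NCI-60 panel with a five-dose response curve, each value the mean of 2 experiments.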

For series [13], the system named is NCI-H322M. Briefly: Cytotoxicity against human NCI-H322M cells assessed as reduction in measured protein incubated for 48 hrs by SRB assay. The format is functional. Conditions: read-out: LC50 (the source's name). The method in brief: as §2
On the technique in general: The SRB assay estimates cell density from bound dye.

Series [14] deals with NCI-H322M. The series can be described thus: Therapeutic index, ratio of LC50 for human NCI-H322M cells to GI50 for human NCI-H322M cells. The format is functional. The essentials: (§3)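 NCI-60 panel screen using five-dose response curves, each value an average of 2 experiments. […] The therapeutic index is calculated as LC50/GI50 for the same cell line.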
Series [15] concerns CCRF-CEM. The series can be described thus: Therapeutic index, ratio of LC50 for human CCRF-CEM cells to GI50 for human CCRF-CEM cells. The class given is functional. The essentials: as §3
Series [16] deals with A549. Briefly: cells. The class given is functional. As to conditions: Homo sapiens, A549, 48 h.
Series [17] deals with MOLT-4. The series can be described thus: Therapeutic index, ratio of LC50 for human MOLT4 cells to GI50 for human MOLT4 cells. The class given is functional. The essentials: as §3
The subject of series [18] is NCI-H460. Briefly: cells. The format is functional. Conditions: Homo sapiens, NCI-H460, 48 h.
Series [19] deals with NCI-H322M. The series can be described thus: cells. The class given is functional. Conditions: Homo sapiens, 48 h.
Series [20] deals with MOLT-4. Briefly: cells. The class given is functional. As to conditions: Homo sapiens, MOLT-4, 48 h.
Series [21] has as its system MOLT-4. Briefly: Cytotoxicity against human MOLT4 cells assessed as reduction in measured protein incubated for 48 hrs by SRB assay. The class given is functional. Conditions: MOLT-4, 48 h, read-out: LC50 (the source's name). The method in brief:
as §2

Series [22] relates to CCRF-CEM. The series can be described thus: cells. The format is functional. As to conditions: Homo sapiens, 48 h.
Series [23] can be described thus: Half life in rat S9 fraction. The format is ADME, subcellular.

T1 sequence (P00533 25-1210 L858R limits assumed): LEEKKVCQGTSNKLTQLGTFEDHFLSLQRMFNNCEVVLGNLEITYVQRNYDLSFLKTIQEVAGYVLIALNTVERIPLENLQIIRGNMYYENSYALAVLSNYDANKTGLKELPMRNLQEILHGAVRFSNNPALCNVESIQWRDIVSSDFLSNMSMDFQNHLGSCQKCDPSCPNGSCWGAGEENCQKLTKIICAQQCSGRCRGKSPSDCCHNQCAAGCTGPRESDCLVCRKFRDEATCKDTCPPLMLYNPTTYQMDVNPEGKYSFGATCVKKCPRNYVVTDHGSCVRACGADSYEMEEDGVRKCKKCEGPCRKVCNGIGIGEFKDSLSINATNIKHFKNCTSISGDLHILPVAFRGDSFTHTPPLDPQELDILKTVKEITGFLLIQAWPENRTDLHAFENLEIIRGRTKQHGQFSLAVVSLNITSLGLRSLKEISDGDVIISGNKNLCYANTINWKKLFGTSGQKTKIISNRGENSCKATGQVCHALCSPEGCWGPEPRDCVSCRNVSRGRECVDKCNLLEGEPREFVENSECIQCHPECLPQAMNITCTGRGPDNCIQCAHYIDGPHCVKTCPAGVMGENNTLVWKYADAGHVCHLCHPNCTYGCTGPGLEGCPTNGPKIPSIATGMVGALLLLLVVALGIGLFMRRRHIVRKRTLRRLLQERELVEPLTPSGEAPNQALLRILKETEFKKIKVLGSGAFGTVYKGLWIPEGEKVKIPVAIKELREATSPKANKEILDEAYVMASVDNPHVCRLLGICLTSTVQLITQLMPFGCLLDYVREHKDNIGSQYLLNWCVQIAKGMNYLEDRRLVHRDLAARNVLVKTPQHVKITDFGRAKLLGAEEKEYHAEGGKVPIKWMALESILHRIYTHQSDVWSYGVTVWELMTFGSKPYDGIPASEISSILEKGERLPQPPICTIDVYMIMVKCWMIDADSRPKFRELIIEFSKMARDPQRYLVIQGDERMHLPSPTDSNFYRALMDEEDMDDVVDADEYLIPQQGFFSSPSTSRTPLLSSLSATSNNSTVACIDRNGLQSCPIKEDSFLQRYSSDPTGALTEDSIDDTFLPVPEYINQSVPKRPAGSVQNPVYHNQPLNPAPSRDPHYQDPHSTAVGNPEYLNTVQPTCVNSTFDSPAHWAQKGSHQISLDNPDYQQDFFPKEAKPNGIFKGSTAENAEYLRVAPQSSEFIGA
Sequence of Receptor tyrosine-protein kinase erbB-2 (P04626 whole entry): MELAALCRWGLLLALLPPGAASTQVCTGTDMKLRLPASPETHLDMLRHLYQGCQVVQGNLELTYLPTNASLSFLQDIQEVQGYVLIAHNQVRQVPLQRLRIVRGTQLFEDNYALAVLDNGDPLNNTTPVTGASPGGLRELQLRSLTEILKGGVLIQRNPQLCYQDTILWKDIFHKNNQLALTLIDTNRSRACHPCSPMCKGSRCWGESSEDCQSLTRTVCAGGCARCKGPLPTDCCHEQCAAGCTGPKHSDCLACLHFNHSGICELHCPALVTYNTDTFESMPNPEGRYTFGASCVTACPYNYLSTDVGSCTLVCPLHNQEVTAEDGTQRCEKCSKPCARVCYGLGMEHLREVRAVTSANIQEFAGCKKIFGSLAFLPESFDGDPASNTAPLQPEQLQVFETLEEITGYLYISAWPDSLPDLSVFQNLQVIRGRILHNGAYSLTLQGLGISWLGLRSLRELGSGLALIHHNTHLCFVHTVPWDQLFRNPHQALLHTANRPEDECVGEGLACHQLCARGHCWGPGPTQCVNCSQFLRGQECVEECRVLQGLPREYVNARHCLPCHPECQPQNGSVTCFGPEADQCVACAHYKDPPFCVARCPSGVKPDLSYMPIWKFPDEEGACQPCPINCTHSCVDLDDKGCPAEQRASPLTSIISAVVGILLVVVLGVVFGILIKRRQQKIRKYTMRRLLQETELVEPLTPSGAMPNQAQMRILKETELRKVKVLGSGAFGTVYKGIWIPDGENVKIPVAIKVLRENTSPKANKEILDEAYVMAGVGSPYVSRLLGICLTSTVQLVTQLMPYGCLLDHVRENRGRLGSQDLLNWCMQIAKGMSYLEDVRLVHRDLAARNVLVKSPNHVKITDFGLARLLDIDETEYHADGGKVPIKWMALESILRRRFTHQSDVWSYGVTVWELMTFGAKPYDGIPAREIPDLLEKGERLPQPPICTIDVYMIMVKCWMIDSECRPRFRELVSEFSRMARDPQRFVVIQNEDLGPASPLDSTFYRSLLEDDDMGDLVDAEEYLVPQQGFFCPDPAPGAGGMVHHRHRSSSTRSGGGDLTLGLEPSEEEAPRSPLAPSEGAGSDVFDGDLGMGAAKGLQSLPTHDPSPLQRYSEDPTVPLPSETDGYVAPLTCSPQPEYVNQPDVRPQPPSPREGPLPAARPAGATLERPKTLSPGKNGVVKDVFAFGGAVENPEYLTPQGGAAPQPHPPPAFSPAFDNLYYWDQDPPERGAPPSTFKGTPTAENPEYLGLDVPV
Sequence of Epidermal growth factor receptor (Homo sapiens, UniProt P00533) (P00533 whole entry): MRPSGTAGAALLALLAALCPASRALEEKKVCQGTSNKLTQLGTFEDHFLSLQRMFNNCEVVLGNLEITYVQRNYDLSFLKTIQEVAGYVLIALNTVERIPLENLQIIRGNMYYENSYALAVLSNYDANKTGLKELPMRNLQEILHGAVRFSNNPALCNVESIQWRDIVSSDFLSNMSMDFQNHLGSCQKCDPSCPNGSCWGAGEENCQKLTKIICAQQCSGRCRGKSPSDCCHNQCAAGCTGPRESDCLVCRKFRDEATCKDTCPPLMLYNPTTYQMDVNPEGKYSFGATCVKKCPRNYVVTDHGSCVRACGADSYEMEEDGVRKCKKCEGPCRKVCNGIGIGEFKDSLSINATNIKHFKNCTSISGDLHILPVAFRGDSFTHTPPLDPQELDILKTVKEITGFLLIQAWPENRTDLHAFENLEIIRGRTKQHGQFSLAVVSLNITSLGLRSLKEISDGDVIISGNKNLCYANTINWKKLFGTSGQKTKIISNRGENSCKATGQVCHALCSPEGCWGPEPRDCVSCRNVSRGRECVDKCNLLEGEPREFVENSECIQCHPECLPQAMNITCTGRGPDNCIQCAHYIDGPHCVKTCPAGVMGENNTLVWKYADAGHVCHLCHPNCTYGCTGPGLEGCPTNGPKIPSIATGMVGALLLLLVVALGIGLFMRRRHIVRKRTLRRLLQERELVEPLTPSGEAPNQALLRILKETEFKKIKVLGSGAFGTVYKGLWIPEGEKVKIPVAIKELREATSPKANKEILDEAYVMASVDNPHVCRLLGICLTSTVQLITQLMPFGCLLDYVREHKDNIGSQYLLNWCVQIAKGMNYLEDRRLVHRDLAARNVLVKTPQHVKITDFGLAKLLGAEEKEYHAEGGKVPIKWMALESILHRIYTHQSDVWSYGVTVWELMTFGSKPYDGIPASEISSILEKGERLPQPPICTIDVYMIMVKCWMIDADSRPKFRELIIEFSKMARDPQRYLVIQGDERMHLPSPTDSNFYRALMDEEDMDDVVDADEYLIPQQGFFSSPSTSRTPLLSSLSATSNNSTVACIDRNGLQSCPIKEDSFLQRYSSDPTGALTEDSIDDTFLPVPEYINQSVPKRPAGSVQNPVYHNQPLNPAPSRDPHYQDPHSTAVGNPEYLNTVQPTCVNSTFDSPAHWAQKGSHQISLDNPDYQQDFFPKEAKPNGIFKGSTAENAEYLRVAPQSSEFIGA
Sequence of Epidermal growth factor receptor (Homo sapiens, UniProt P00533, E746-A750DEL) (P00533 whole entry E746-A750del, looked up): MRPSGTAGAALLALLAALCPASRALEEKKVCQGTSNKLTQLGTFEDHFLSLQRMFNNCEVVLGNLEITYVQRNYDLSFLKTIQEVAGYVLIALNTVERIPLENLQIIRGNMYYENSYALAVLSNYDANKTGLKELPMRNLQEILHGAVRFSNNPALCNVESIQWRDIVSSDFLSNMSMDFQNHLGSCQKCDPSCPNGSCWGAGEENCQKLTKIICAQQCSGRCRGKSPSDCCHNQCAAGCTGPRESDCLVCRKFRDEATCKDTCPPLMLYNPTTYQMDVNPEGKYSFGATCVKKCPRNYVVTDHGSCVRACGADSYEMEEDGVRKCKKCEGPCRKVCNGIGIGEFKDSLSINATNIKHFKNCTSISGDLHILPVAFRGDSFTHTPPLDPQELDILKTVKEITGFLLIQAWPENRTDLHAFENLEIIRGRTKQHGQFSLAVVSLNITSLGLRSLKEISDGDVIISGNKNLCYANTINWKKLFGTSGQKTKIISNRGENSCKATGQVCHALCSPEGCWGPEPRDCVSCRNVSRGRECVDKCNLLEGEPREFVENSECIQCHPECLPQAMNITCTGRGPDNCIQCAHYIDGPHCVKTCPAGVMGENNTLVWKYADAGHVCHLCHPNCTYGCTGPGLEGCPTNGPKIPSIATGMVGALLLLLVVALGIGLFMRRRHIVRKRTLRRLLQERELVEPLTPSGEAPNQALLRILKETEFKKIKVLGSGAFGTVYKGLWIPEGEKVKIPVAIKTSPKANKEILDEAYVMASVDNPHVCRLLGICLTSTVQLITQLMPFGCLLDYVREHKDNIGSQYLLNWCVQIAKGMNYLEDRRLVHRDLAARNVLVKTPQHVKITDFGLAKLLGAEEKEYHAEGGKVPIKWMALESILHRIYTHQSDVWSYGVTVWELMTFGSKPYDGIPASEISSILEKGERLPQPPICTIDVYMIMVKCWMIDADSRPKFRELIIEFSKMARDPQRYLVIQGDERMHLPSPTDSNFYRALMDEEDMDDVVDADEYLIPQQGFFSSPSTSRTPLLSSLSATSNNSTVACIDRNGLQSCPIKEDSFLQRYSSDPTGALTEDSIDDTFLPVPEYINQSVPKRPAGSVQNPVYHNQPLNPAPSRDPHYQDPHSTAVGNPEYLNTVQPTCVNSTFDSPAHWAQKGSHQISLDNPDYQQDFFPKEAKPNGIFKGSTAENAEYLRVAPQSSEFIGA

What is called IC50 is the concentration needed to halve the response being measured. A lower IC50 goes with greater potency. The molecule `CCOc1cc2ncc(C#N)c(Nc3ccc(F)c(Cl)c3)c2cc1NC(=O)CCCCC1CCSS1` (stereo not given) came in with an IC50 in series [1] of 420 nM.

What is called Kd is the free concentration of one partner at which half of the binding sites on the other are occupied at equilibrium, for simple one-to-one binding. A high value points to a looser complex. Consider `CC(=O)SCC(CSC(C)=O)C(=O)Nc1cc2c(Nc3ccc(OCc4cccc(F)c4)c(Cl)c3)c(C#N)cnc2cc1OC[C@H](O)CO`, for which the Kd turned out to be 2.1 nM in [2], 5.9 nM in series [3], 58 nM in series [4] and 60 nM in series [5].

On to `N#Cc1cnc2cc(OC[C@@H](O)CO)c(NC(=O)C3CSSC3)cc2c1Nc1ccc(OCc2cccc(F)c2)c(Cl)c1`, for which the IC50 in series [1] is 9 nM; in series [7], 167 nM; in series [8] it was 125 nM. In addition, the Kd in series [2] was 0.7 nM; in series [3], 1.9 nM; in [4] it was 8.4 nM; in series [5], 16 nM. Moreover, the Ratio IC50 in series [6] is > 25.

Take `CCOc1cc2ncc(C#N)c(Nc3ccc(OCc4cccc(F)c4)c(Cl)c3)c2cc1NC(=O)C(CSC(C)=O)CSC(C)=O`: the IC50 in series [1] worked out at 26.8 nM; in series [8], 340 nM. For the same molecule, the Kd in [9] was 180 nM; in [10], 16 nM.

On to `Cc1ccc(Oc2ccc(Nc3c(C#N)cnc4ccc(NC(=O)CC5CCSS5)cc34)cc2C)cn1` (stereo not given), for which the IC50 is > 10000 nM in series [1], > 10000 nM in series [7] and 8630 nM in [8].

`Cc1ccc(Oc2ccc(Nc3c(C#N)cnc4ccc(NC(=O)C5CSSC5)cc34)cc2C)cn1`: the IC50 in series [1] and in [8] was > 10000 nM in each case.

Consider `N#Cc1cnc2cc(OC[C@H](O)CO)c(NC(=O)C3CSSC3)cc2c1Nc1ccc(OCc2cccc(F)c2)c(Cl)c1`, for which the IC50 was 20 nM in series [1] and 256 nM in series [8].

In the case of `N#Cc1cnc2ccc(NC(=O)CC3CCSS3)cc2c1Nc1ccc(OCc2cccc(F)c2)c(Cl)c1` (stereo not given), the IC50 in series [1] was determined as 36 nM; in [7], 730 nM; in series [8], 164 nM. Also, in series [6], the Ratio IC50 was > 25.

In [1], `CCOc1cc2ncc(C#N)c(Nc3ccc(F)c(Cl)c3)c2cc1NC(=O)CC1CCSS1` (stereo not given) gave an IC50 of 300 nM.

As usually defined, the half-life is the time in which the quantity being followed falls by half. A higher half-life goes with slow decline. In the case of `O=c1ccc2ccc(O)cc2o1` [UMBELLIFERONE], in series [11], the half-life was 26.6 min.

For the molecule `N#Cc1cnc2ccc(NC(=O)C3CSSC3)cc2c1Nc1ccc(OCc2cccc(F)c2)c(Cl)c1`, it took 199 nM to reach half-maximal inhibition in series [1] (IC50).

For `COc1cc2ncnc(Nc3ccc(OCc4cccc(F)c4)c(Cl)c3)c2cc1NC(=O)CC1CCSS1` (stereo not given), the IC50 in [1] came to 5.8 nM; in series [8] it was 25 nM.

Take `CCOc1cc2ncc(C#N)c(Nc3ccc(OCc4cccc(F)c4)c(Cl)c3)c2cc1NC(=O)CCCCC1CCSS1` (stereo not given): the figures for the IC50 in series [1] and in [8] were 33 nM and 730 nM, respectively. Moreover, in series [10], the Kd was 32 nM.

Turning to `COc1cc2ncnc(Nc3ccc(OCc4cccc(F)c4)c(Cl)c3)c2cc1NC(=O)C1CSSC1`, the IC50 was 6.5 nM in series [1] and 76 nM in series [8].

Molecule `CCOc1cc2ncc(C#N)c(Nc3ccc(F)c(Cl)c3)c2cc1NC(=O)C1CSSC1` came in with an IC50 in series [1] of 219 nM.

Broadly, the GI50 is the concentration at which growth is held to half of that of the control. In the case of `COc1cc2ncnc(Nc3ccc(Oc4ccc(C)nc4)c(C)c3)c2cc1NC(=O)CC1CCSS1` (stereo not given), the CC50 was > 50000 nM in series [12], > 50000 nM in [13] and > 2600 nM in [21]. In addition, the TI in series [14] is on record as >46.7; in series [15], >227; in [17], 16.2. Moreover, the GI50 in series [16] came out at 760 nM; in [18], 110 nM; in series [19] it was 1070 nM; in series [20] it was 160 nM; in series [22], 220 nM.

Molecule `CC(C)NCC(O)COc1cccc2ccccc12` (stereo not given) [PROPRANOLOL] yielded a half-life in series [23] of 27.5 min.

As to `COc1cc2ncnc(Nc3ccc(Oc4ccc(C)nc4)c(C)c3)c2cc1NC(=O)C1CSSC1`, the IC50 in [1] was found to be 413 nM; in series [7], 590 nM; in [8], 658 nM. Besides, the Ratio IC50 in series [6] is 1.4.

Consider `CCOc1cc2ncc(C#N)c(Nc3ccc(OCc4cccc(F)c4)c(Cl)c3)c2cc1NC(=O)C1CSSC1`, for which the IC50 turned out to be 18 nM in series [1], 730 nM in series [7] and 210 nM in series [8]. In series [9], the Kd is 110 nM. In series [6], the Ratio IC50 is > 25.
